{
  "source": "ChEMBL document CHEMBL4699441",
  "about": "“Identification and Preclinical Evaluation of the Bicyclic Pyrimidine γ-Secretase Modulator BMS-932481” (ACS Med Chem Lett, 2019)",
  "key": {"[1]": {"assay": "Induction of necrosis in rat at 100 mg/kg, po administered for 2 week", "assay_type": "organism-based", "conditions": "in vivo, 336 h, time 2 weeks", "outline": "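Rats given oral doses of 10, 30 or 100 mg/kg daily for 2 weeks in a repeat-dose toxicity study.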"}, "[2]": {"assay": "Plasma exposure (AUC) in rat at 3 mg/kg measured after 24 hrs"}, "[3]": {"molecular_target": "Gamma-secretase (Homo sapiens) (UniProt Q96BI3+Q9NZ42+Q8WW43+P49768+Q92542+P49810)", "assay": "Modulation of gamma-secretase in human H4 cells overexpressing APP incubated assessed as increase in amyloid beta (1 to 37) secretion for 24 hrs by MALDI-TOF mass spectrometric analysis", "assay_type": "cell-based", "conditions": "filed as modulator", "outline": "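H4-APPsw cells treated with compound; secreted Aβ species quantified by mass spectrometry; total Aβ1-x checked by ELISA up to 10 μM.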"}, "[4]": {"assay": "Octanol/water partition coefficient, logD of the compound at pH 7.4 by shake flask method", "assay_type": "physicochemical"}, "[5]": {"assay": "Oral bioavailability in Beagle dog at 1 mg/kg dosed as nano suspension measured up to 24 hrs by LC-MS/MS analysis", "assay_type": "ADME, organism-based, Canis lupus familiaris", "conditions": "in vivo", "outline": "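Oral dosing as a nanosuspension in Sprague–Dawley rat, male Beagle dog and male cynomolgus monkey; dogs pretreated with pentagastrin.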"}, "[6]": {"assay": "Reduction in amyloid beta (1 to 42) secretion in brain in Harlan Sprague-Dawley rat at 10 mg/kg, po measured after 3 hrs relative to control", "assay_type": "functional", "outline": "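Sprague–Dawley rats dosed 10 mg/kg po; brain Aβ1-42 measured 3 h postdose; n = 5.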"}, "[7]": {"assay": "Hemodynamic activity in unconscious telemeterized rabbit assessed as decrease in heart rate at >= 10 mg/kg", "assay_type": "ADME, organism-based, Oryctolagus cuniculus", "conditions": "in vivo"}, "[8]": {"system": "H4", "assay": "Inhibition of amyloid beta (1 to 42) secretion in human H4 cells overexpressing APP incubated for 24 hrs by MALDI-TOF mass spectrometric analysis", "assay_type": "functional, cell-based"}, "[9]": {"assay": "Metabolic stability in Sprague-Dawley rat assessed as half life incubated for 24 hrs by LC-MS/MS analysis", "assay_type": "ADME"}, "[10]": {"assay": "Half life in Sprague-Dawley rat at 2 mg/kg, iv measured up to 24 hrs by LC-MS/MS analysis", "assay_type": "ADME, organism-based", "conditions": "in vivo", "outline": "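Sprague-Dawley rats, 2 mg/kg by 5 min iv infusion in 9:1 PEG:EtOH, n=5.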"}, "[11]": {"assay": "Cardiotoxicity in unconscious telemeterized rabbit assessed as increase in QTcv time at 10 mg/kg", "assay_type": "toxicity, organism-based, Oryctolagus cuniculus", "conditions": "in vivo"}, "[12]": {"assay": "Fraction unbound in cynomolgus monkey plasma measured after 24 hrs by LC-MS/MS analysis", "assay_type": "ADME, cell-free, Macaca fascicularis"}, "[13]": {"molecular_target": "T1, Cytochrome P450 3A4 (Homo sapiens, UniProt P08684)", "T1 sequence (P08684 whole entry)": "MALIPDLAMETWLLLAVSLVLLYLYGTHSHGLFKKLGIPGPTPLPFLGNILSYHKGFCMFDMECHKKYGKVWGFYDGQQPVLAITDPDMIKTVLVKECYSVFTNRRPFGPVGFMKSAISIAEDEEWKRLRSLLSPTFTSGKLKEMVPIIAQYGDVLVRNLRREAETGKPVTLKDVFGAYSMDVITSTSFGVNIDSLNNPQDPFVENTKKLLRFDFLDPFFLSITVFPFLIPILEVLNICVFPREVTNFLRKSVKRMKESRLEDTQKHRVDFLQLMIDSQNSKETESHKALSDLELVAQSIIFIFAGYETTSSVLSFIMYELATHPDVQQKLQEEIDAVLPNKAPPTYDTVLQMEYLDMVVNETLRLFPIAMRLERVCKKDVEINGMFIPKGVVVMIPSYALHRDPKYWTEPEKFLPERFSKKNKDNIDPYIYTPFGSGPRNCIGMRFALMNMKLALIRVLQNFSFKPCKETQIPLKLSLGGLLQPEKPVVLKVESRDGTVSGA", "assay": "Inhibition of CYP3A4 in human liver microsomes measured after 30 mins", "assay_type": "ADME"}, "[14]": {"assay": "Metabolic stability in Beagle dog assessed as half life incubated for 24 hrs by LC-MS/MS analysis", "assay_type": "ADME, Canis lupus familiaris"}, "[15]": {"assay": "Metabolic stability in cynomolgus monkey assessed as half life incubated for 24 hrs by LC-MS/MS analysis", "assay_type": "ADME, Macaca fascicularis"}, "[16]": {"assay": "Toxicity in Beagle dog assessed as hyperbilirubinemia at 150 mg/kg, po administered for 1 month", "assay_type": "organism-based, Canis lupus familiaris", "conditions": "in vivo, 730 h, time 1 months", "outline": "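One-month oral toxicity study in dogs; high dose 150 mg/kg; bilirubin assessed.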"}, "[17]": {"assay": "Hemodynamic activity in conscious telemeterized rat assessed as change in heart rate at >= 10 mg/kg", "assay_type": "ADME, organism-based", "conditions": "in vivo"}, "[18]": {"assay": "Reduction in amyloid beta (1 to 42) secretion in brain in triple transgenic LaFerla mouse at 30 mg/kg, po measured after 3 hrs relative to control", "assay_type": "functional", "outline": "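Triple transgenic LaFerla mice (APP Swedish, MAPT P301L, PSEN1 M146V) given 30 mg/kg po; brain Aβ1-42 measured 3 h postdose; n = 3.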"}, "[19]": {"assay": "Fraction unbound in mouse plasma measured after 24 hrs by LC-MS/MS analysis", "assay_type": "ADME, cell-free"}, "[20]": {"assay": "Half life in cynomolgus monkey at 1 mg/kg, iv measured up to 24 hrs by LC-MS/MS analysis", "assay_type": "ADME, organism-based, Macaca fascicularis", "conditions": "in vivo", "outline": "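Male Beagle dogs and male cynomolgus monkeys, 1 mg/kg by 5 min iv infusion in 9:1 PEG:EtOH, n=3.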"}, "[21]": {"molecular_target": "T1, Cytochrome P450 3A4", "assay": "Time dependent inhibition of CYP3A4 in human liver microsomes assessed as inhibition constant", "assay_type": "ADME"}, "[22]": {"molecular_target": "T2, UDP-glucuronosyltransferase 1A1 (Homo sapiens, UniProt P22309)", "T2 sequence (P22309 whole entry)": "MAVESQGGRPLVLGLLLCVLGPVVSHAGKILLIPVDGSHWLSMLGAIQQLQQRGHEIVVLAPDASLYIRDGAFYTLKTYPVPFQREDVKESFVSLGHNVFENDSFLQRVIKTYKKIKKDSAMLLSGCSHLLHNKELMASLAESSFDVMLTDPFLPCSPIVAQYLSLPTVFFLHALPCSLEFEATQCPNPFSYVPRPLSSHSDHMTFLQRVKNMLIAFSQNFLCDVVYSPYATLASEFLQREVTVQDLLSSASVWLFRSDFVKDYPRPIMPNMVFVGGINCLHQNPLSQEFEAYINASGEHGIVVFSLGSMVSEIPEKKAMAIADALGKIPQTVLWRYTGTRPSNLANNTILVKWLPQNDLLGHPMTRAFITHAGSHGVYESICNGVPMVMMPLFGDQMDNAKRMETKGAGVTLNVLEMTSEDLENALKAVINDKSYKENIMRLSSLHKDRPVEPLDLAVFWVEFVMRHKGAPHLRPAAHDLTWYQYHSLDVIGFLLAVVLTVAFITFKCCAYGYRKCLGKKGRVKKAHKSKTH", "assay": "Inhibition of human UGT1A1", "assay_type": "ADME"}, "[23]": {"assay": "AUC (0 to 24 hrs) in Harlan Sprague-Dawley rat incubated for 24 hrs by LC-MS/MS analysis", "assay_type": "ADME", "design": "time 24 hrs", "conditions": "in vivo"}, "[24]": {"assay": "AUC in Beagle dog at 300 mg/kg, po measured up to 24 hrs by LC-MS/MS analysis", "assay_type": "ADME, organism-based, Canis lupus familiaris", "design": "route oral, dose 300 mg/kg, time >=24", "conditions": "in vivo", "outline": "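Dogs given an acute single oral dose of 300 mg/kg; plasma Cmax and AUC measured alongside bilirubin and other clinical pathology assessments.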"}, "[25]": {"assay": "Fraction unbound in human plasma measured after 24 hrs by LC-MS/MS analysis", "assay_type": "ADME, cell-free"}, "[26]": {"assay": "Inhibition of amyloid beta (1 to 42) secretion in human H4 cells overexpressing APP incubated for overnight by HTRF analysis", "assay_type": "functional, cell-based"}, "[27]": {"assay": "Induction of CYP3A4 mRNA expression in human hepatocytes at 1 uM relative to control", "assay_type": "ADME, cell-based, Hepatocyte"}, "[28]": {"assay": "Cardiotoxicity in unconscious telemeterized rabbit assessed as increase in QTcv time at 3 mg/kg", "assay_type": "toxicity, organism-based, Oryctolagus cuniculus", "conditions": "in vivo"}},
  "note": "pIC50, pKi: −log10 of the molar value. Active and inactive are the calls of the source. No cut-off for these calls is given here.",
  "data": [
    {"smiles": "CNc1nc(Nc2ccc(-n3cnc(C)n3)c(OC)c2)nc2c1CC[C@H]2c1ccc(F)cc1", "values": [
      {"measurement": "Activity", "setting": "[1]", "value": "Non-Toxic"},
      {"measurement": "AUC at 24 h", "setting": "[2]", "value": 9.7, "unit": "µM·h"},
      {"measurement": "inhibition", "setting": "[3]", "value": "Active"},
      {"measurement": "logD", "setting": "[4]", "value": 4.34},
      {"measurement": "F", "setting": "[5]", "value": 85, "unit": "%"},
      {"measurement": "inhibition in vivo at 10 mg/kg", "setting": "[6]", "value": 41, "unit": "%"},
      {"measurement": "Activity", "setting": "[7]", "value": "Non-Toxic"},
      {"measurement": "inhibition", "setting": "[8]", "value": "Active"},
      {"measurement": "t1/2", "setting": "[9]", "value": 28, "unit": "min"},
      {"measurement": "t1/2", "setting": "[10]", "value": 162, "unit": "min"},
      {"measurement": "Time", "setting": "[11]", "value": 10, "unit": "ms"},
      {"measurement": "Fu", "setting": "[12]", "value": 1.3, "unit": "%"},
      {"measurement": "pIC50", "setting": "[13]", "value": 6.70},
      {"measurement": "t1/2", "setting": "[14]", "value": 27, "unit": "min"},
      {"measurement": "t1/2", "setting": "[15]", "value": 11, "unit": "min"},
      {"measurement": "Activity", "setting": "[16]", "value": "Toxic"},
      {"measurement": "Activity", "setting": "[17]", "value": "Non-Toxic"},
      {"measurement": "inhibition in vivo at 30 mg/kg", "setting": "[18]", "value": 81, "unit": "%"},
      {"measurement": "Fu", "setting": "[19]", "value": 0.7, "unit": "%"},
      {"measurement": "t1/2", "setting": "[20]", "value": 174, "unit": "min"},
      {"measurement": "pKi", "setting": "[21]", "value": 4.08},
      {"measurement": "pIC50", "setting": "[22]", "value": 5.85},
      {"measurement": "AUC(0-t) at 24 h", "setting": "[23]", "value": 4, "unit": "µM·h"},
      {"measurement": "AUC", "setting": "[24]", "value": 180, "unit": "µM·h"},
      {"measurement": "Fu", "setting": "[25]", "value": 0.6, "unit": "%"},
      {"measurement": "pIC50", "setting": "[26]", "value": 8.18},
      {"measurement": "Activity", "setting": "[27]", "value": 16, "unit": "%"},
      {"measurement": "Time", "setting": "[28]", "value": 4, "unit": "ms"}
    ]}
  ]
}
